# Active and inactive are the calls of the source. The rule behind the calls is not given here.
# Experiments:
# [1] = Cytotoxicity against mouse RAW264.7 cells assessed as cell viability at 5 uM after 24 hrs by MTT assay; type: cell-based; settings: read-out: Activity
# Summary of the method: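 RAW264.7 cells at 1 × 10^4 per well in DMEM with 10% FBS were exposed to compound for 24 h. After PBS washes, they got 500 µg/mL MTT for 1 h at 37 °C. Formazan was dissolved in DMSO and read at 540 nm. Viability is relative to control, mean ± SD from at least three independent runs.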
# [2] = Retention time of the compound by HPLC analysis; type: physicochemical
# Summary of the method: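 Reversed-phase column (5 µm, 4.6 × 250 mm) at 1.0 mL/min with a 0–20% H2O in MeOH gradient.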
# RAW264.7 [3] = assay: Downregulation of RANKL-induced NFATc1 gene expression in mouse RAW264.7 cells at 2.5 and 5 uM treated for 1 hr prior to incubation with RANKL for 24 hrs by RT-PCR analysis; type: functional, cell-based
# Summary of the method: (§1)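 RAW264.7 cells grown a day in DMEM/10% FBS were switched to α-MEM with 100 ng/mL murine RANKL, with or without compound, for 24 h. Trizol RNA (2 µg) was reverse-transcribed with oligo(dT) and amplified with mouse-specific primers. Products were run on 1.5% agarose with EtBr, and band densities normalized to GAPDH.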
# RAW264.7 [4] = assay: Downregulation of RANKL-induced TRAP gene expression in mouse RAW264.7 cells at 2.5 and 5 uM treated for 1 hr prior to incubation with RANKL for 24 hrs by RT-PCR analysis; type: functional, cell-based; summary of the method: as §1
# RAW264.7 [5] = assay: Downregulation of RANKL-induced cathepsin K gene expression in mouse RAW264.7 cells at 2.5 and 5 uM treated for 1 hr prior to incubation with RANKL for 24 hrs by RT-PCR analysis; type: functional, cell-based; summary of the method: as §1
# RAW264.7 [6] = assay: Downregulation of RANKL-induced c-fos gene expression in mouse RAW264.7 cells at 2.5 and 5 uM treated for 1 hr prior to incubation with RANKL for 24 hrs by RT-PCR analysis; type: functional, cell-based; summary of the method: as §1
# RAW264.7 [7] = assay: Downregulation of RANKL-induced MMP-9 gene expression in mouse RAW264.7 cells at 2.5 and uM treated for 1 hr prior to incubation with RANKL for 24 hrs by RT-PCR analysis; type: functional, cell-based; summary of the method: as §1
# RAW264.7 [8] = assay: Downregulation of RANKL-induced DC-STAMP gene expression in mouse RAW264.7 cells at 2.5 and 5 uM treated for 1 hr prior to incubation with RANKL for 24 hrs by RT-PCR analysis; type: functional, cell-based; summary of the method: as §1
# RAW264.7 [9] = assay: Inhibition of RANKL-induced NF-kappaB activation in mouse RAW264.7 cells assessed as decrease in nuclear accumulation of NF-kappaB at 5 uM treated for 1 hr prior to incubation with RANKL for 24 hrs by ELISA; type: cell-based
# Summary of the method: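 After 1 h compound pretreatment and 24 h RANKL (100 ng/mL), nuclear extracts were tested in a p65 DNA-binding ELISA. The plate is coated with NF-κB response element, followed by primary antibody and tagged secondary antibody, with absorbance read at 450 nm.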
# RAW264.7 [10] = assay: Inhibition of RANKL-induced NF-kappaB activation in mouse RAW264.7 cells assessed as decrease in nuclear translocation of NF-kappaB at 5 uM treated for 1 hr prior to incubation with RANKL for 24 hrs by Western blot assay relative to control TBP gene expression; type: cell-based
# Summary of the method: (§2)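 Cells were pretreated with compound for 1 h in α-MEM/10% FBS, then given RANKL (100 ng/mL) for 24 h. Nuclear extracts (18 µg) were separated on 12% SDS-PAGE and blotted to PVDF, blocked with 5% BSA. Blots were probed overnight-style for 12 h at 4 °C with mAbs (1:1000) to NF-κB p65, NFATc1 and TBP, then HRP anti-rabbit (1:10000), with chemiluminescent detection.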
# RAW264.7 [11] = assay: Downregulation of RANKL-induced NFATc1 nuclear expression in mouse RAW264.7 cells at 5 uM treated for 1 hr prior to incubation with RANKL for 24 hrs by Western blot analysis relative to control TBP gene expression; type: functional; summary of the method: as §2
# RAW264.7 [12] = assay: Inhibition of RANKL-induced bone-resorbing activity in mouse RAW264.7 cells assessed as reduction of resorbing pits formed on dentine slices by mature osteoclasts at 5 uM after 4 days by pit formation assay; type: functional; settings: RAW264.7, Dentine, 96 h
# Summary of the method: (§3)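 Cells on dentine slices were kept in α-MEM with 10% FBS, 2 mM […] and 100 ng/mL RANKL, with or without compound, and medium was renewed every 2 days. At day 4, cells were removed with 1 M ammonium hydroxide and slices stained with 0.1% toluidine blue. Resorbed area/total area was measured per optical field.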
# RAW264.7 [13] = assay: Inhibition of RANKL-induced bone-resorbing activity in mouse RAW264.7 cells assessed as reduction of resorbing pits formed on dentine slices by mature osteoclasts after 4 days by pit formation assay; type: functional, cell-based; summary of the method: as §3
# RAW264.7 [14] = assay: Inhibition of RANKL-induced osteoclastogenesis in mouse RAW264.7 cells assessed as decrease in TRAP activity after 4 days by TRAP activity assay; settings: RAW264.7, 96 h
# RAW264.7 [15] = assay: Inhibition of RANKL-induced osteoclastogenesis in mouse RAW264.7 cells; type: functional, cell-based
# Summary of the method: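 RAW264.7 cells (2 × 10^4 per well) were cultured with 100 ng/mL RANKL in α-MEM/10% FBS, with or without compound. On day 4 they were lysed in 0.1% Triton X-100/50 mM Tris-HCl pH 7.2 on ice. TRAP was assayed with 2 mg/mL 4-nitrophenyl phosphate in 0.09 M citrate for 15 min at 37 °C, stopped with NaOH and read at 405 nm. Values were normalized to BCA protein for IC50.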
SMILES,Retention_time [2] [min],"viability at 24 h, 5 µM [1] [%]",IC50 (RAW264.7 [14]) [µM],other results
O=C(Nc1ccc(C(F)(F)F)cc1)c1cc(-c2ccc(F)cc2F)ccc1O,7.87,85.2,–,–
O=C(Nc1ccc(Cl)cc1F)c1cc(-c2ccc(F)cc2F)ccc1O,9.07,77.5,–,–
O=C(Nc1ccc(F)cc1F)c1cc(-c2ccc(F)cc2F)ccc1O,6.45,110,–,–
O=C(Nc1ccc(Cl)cc1F)c1ccccc1O,–,–,> 10,IC50 (RAW264.7 [15]): 15 µM
O=C(Nc1ccccc1C(F)(F)F)c1cc(-c2ccc(F)cc2F)ccc1O,5.44,99.4,–,–
O=C(Nc1cc(F)ccc1F)c1cc(-c2ccc(F)cc2F)ccc1O,7.8,102,3.67,inhibition (RAW264.7 [3]): Dose-dependent effect; inhibition (RAW264.7 [4]): Dose-dependent effect; inhibition (RAW264.7 [5]): Dose-dependent effect; inhibition (RAW264.7 [6]): Dose-dependent effect; inhibition (RAW264.7 [7]): Dose-dependent effect; inhibition (RAW264.7 [8]): Dose-dependent effect; inhibition (RAW264.7 [9]): Active; fold change (FC) (RAW264.7 [10]): 0.76; fold change (FC) (RAW264.7 [11]): 0.55; inhibition at 5 µM (RAW264.7 [12]): 80.5%; inhibition (RAW264.7 [13]): Dose-dependent effect
O=C(Nc1cccc(C(F)(F)F)c1)c1cc(-c2ccc(F)cc2F)ccc1O,7.27,96.7,4.57,–

# Now from value to molecule, other results behind:
Retention_time [2] [min],SMILES,"viability at 24 h, 5 µM [1] [%]",IC50 (RAW264.7 [14]) [µM],other results
6.92,N#Cc1cccc(NC(=O)c2cc(-c3ccc(F)cc3F)ccc2O)c1,72.2,2.96,inhibition (RAW264.7 [3]): Dose-dependent effect; inhibition (RAW264.7 [4]): Dose-dependent effect; inhibition (RAW264.7 [5]): Dose-dependent effect; inhibition (RAW264.7 [6]): Dose-dependent effect; inhibition (RAW264.7 [7]): Dose-dependent effect; inhibition (RAW264.7 [8]): Dose-dependent effect; inhibition (RAW264.7 [9]): Active; fold change (FC) (RAW264.7 [10]): 0.82; fold change (FC) (RAW264.7 [11]): 0.52; inhibition at 5 µM (RAW264.7 [12]): 59.3%; inhibition (RAW264.7 [13]): Dose-dependent effect
5.89,COc1cccc(NC(=O)c2cc(-c3ccc(F)cc3F)ccc2O)c1,105,–,–
7.61,COc1ccc(NC(=O)c2cc(-c3ccc(F)cc3F)ccc2O)cc1OC,98.9,–,–
6.37,C#Cc1cccc(NC(=O)c2cc(-c3ccc(F)cc3F)ccc2O)c1,63,–,–
7.72,O=C(Nc1ccc(F)c(F)c1)c1cc(-c2ccc(F)cc2F)ccc1O,78.4,–,–
6.84,N#Cc1ccc(NC(=O)c2cc(-c3ccc(F)cc3F)ccc2O)cc1,96.2,–,–

# Source: ChEMBL document CHEMBL3421559, “Discovery of 5-(2',4'-difluorophenyl)-salicylanilides as new inhibitors of receptor activator of NF-κB ligand (RANKL)-induced osteoclastogenesis” (Eur J Med Chem, 2015)
